Results from ChEMBL document CHEMBL4138185, “Investigation of the Physical and Bioactive Properties of Bromo- and Iodo-Containing Sponge-Derived Compounds Possessing an Oxyphenylethanamine Core” (J Nat Prod, 2017).

Assays:
Format in all cases: organism-based
Details in all cases: in vivo
[1] = tested on: Yersinia pseudotuberculosis; test: Toxicity against Yersinia pseudotuberculosis harboring pYV deletion mutant at 60 uM measured after 8 hrs by MTT assay
Method in brief: (§1)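 pYV− Y. pseudotuberculosis cultured in low-calcium media at 37 °C with test agent at 60 μM, kanamycin at 50 μg/mL, or DMSO. MTT added after 8 h of incubation; formazan absorbance at 570 nm taken as bacterial metabolic activity.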

[2] = tested on: Yersinia pseudotuberculosis; test: Growth inhibition of Yersinia pseudotuberculosis harboring pYV deletion mutant at 60 uM measured at 30 mins interval for 8 hrs
Method in brief: (§2)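 Y. pseudotuberculosis strain lacking the T3SS-encoding virulence plasmid pYV (pYV−), grown in low-calcium media at 37 °C with test agent at 60 μM, kanamycin at 50 μg/mL, or DMSO. Growth followed by absorbance at 600 nm over 8 h.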

[3] = tested on: Yersinia pseudotuberculosis; test: Growth inhibition of Yersinia pseudotuberculosis harboring pYV deletion mutant at 50 ug/ml measured at 30 mins interval for 8 hrs; method in brief: as §2
[4] = tested on: Yersinia pseudotuberculosis; test: Toxicity against Yersinia pseudotuberculosis harboring pYV deletion mutant at 50 ug/ml measured after 8 hrs by MTT assay; method in brief: as §1

Row | SMILES | Activity [1] | growth inhibition (GI) [2] | growth inhibition (GI) [3] | Activity [4]
1 | CCC(=O)N(C)CCc1ccc(OCCCNC(=O)Cc2ccc(O)cc2)c(I)c1 | Non-Toxic | Non-Toxic | – | –
2 | COc1c(Br)cc(CC(O)C(=O)NCCc2ccc(O)c(I)c2)cc1Br (stereo unspecified) | Non-Toxic | Non-Toxic | – | –
3 | CCC(=O)N(C)CCc1cc(Br)c(OCCCNC(=O)Cc2ccc(O)cc2)c(Br)c1 | Non-Toxic | Non-Toxic | – | –
4 | CCC(=O)N(C)CCc1ccc(OCCCNC(=O)Cc2ccc(O)cc2)c(Br)c1 | Non-Toxic | Non-Toxic | – | –
5 | CCC(=O)N(C)CCc1cc(Br)c(OCCCNC(=O)Cc2ccc(O)cc2)c(I)c1 | Non-Toxic | Non-Toxic | – | –
6 | COc1c(Br)cc(CC(O)C(=O)NCCc2ccc(O)c(Br)c2)cc1Br (stereo unspecified) | Non-Toxic | Non-Toxic | – | –
7 | CCC(=O)N(C)CCc1ccc(OCCCN(C)C(=O)Cc2ccc(O)cc2)c(Br)c1 | Non-Toxic | Non-Toxic | – | –
8 | NC[C@H]1O[C@H](O[C@H]2[C@H](O)[C@@H](O[C@H]3O[C@H](CO)[C@@H](O)[C@H](N)[C@H]3O)[C@H](N)C[C@@H]2N)[C@H](O)[C@@H](O)[C@@H]1O [KANAMYCIN] | – | – | Non-Toxic | Non-Toxic
